Experimental data taken from ChEMBL document CHEMBL1151908, “Towards calixarene-based prodrugs: Drug release and antibacterial behaviour of a water-soluble nalidixic acid/calix[4]arene ester adduct” (Bioorg Med Chem Lett, 2009).
Values after ≈ are worked out from the molar mass of the structure shown. Active and inactive are the calls of the source. No cut-off for these calls is given here.

Legend:
Escherichia coli [1] = assay: Antibacterial activity against Escherichia coli ATCC 25922 after 18 to 24 hrs by CA-SFM and NCCLS-based broth microdilution method; format: functional
How it was run: (§1)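 MIC determined in liquid phase by broth microdilution in U-bottom 96-well plates. Bacteria were grown in Mueller-Hinton broth or agar, and isolate purity was checked at each test by colony morphology and Gram stain. The final inoculum was 1×10^5 CFU/mL, with a series of drug concentrations added. Plates were incubated 18–24 h at 35 °C, and growth was read by absorbance at 540 nm. MIC is expressed in µmol/L and µg/mL.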

Staphylococcus aureus [2] = assay: Antibacterial activity against Staphylococcus aureus ATCC 25923 after 18 to 24 hrs by CA-SFM and NCCLS-based broth microdilution method; format: functional; how it was run: as §1
Staphylococcus aureus [3] = assay: Antibacterial activity against Staphylococcus aureus ATCC 29213 after 18 to 24 hrs by CA-SFM and NCCLS-based broth microdilution method; format: functional; how it was run: as §1
Enterococcus faecalis [4] = assay: Antibacterial activity against Enterococcus faecalis ATCC 29212 after 18 to 24 hrs by CA-SFM and NCCLS-based broth microdilution method; format: functional; how it was run: as §1
Pseudomonas aeruginosa [5] = assay: Antibacterial activity against Pseudomonas aeruginosa ATCC 27853 after 18 to 24 hrs by CA-SFM and NCCLS-based broth microdilution method; format: functional; how it was run: as §1
Escherichia coli [6] = assay: Antibacterial activity against Escherichia coli ATCC 25922 at < 256 ug/mL after 18 to 24 hrs by CA-SFM and NCCLS-based broth microdilution method; format: functional, organism-based
Staphylococcus aureus [7] = assay: Antibacterial activity against Staphylococcus aureus ATCC 25923 at < 256 ug/mL after 18 to 24 hrs by CA-SFM and NCCLS-based broth microdilution method; format: functional, organism-based
Staphylococcus aureus [8] = assay: Antibacterial activity against Staphylococcus aureus ATCC 29213 at < 256 ug/mL after 18 to 24 hrs by CA-SFM and NCCLS-based broth microdilution method; format: functional, organism-based
Enterococcus faecalis [9] = assay: Antibacterial activity against Enterococcus faecalis ATCC 29212 at < 256 ug/mL after 18 to 24 hrs by CA-SFM and NCCLS-based broth microdilution method; format: functional, organism-based
Pseudomonas aeruginosa [10] = assay: Antibacterial activity against Pseudomonas aeruginosa ATCC 27853 at < 256 ug/mL after 18 to 24 hrs by CA-SFM and NCCLS-based broth microdilution method; format: functional, organism-based

Row | MIC (Escherichia coli [1]) | MIC (Staphylococcus aureus [2]) | MIC (Staphylococcus aureus [3]) | MIC (Enterococcus faecalis [4]) | MIC (Pseudomonas aeruginosa [5]) | SMILES | Activity (Escherichia coli [6]) | Activity (Staphylococcus aureus [7]) | Activity (Staphylococcus aureus [8]) | Activity (Enterococcus faecalis [9]) | Activity (Pseudomonas aeruginosa [10])
1 | 25 µM (≈ 21.7 µg/mL) | 50 µM (≈ 43.5 µg/mL) | 50 µM (≈ 43.5 µg/mL) | 100 µM (≈ 86.9 µg/mL) | 100 µM (≈ 86.9 µg/mL) | CCn1cc(C(=O)OCCCOc2c3cc(CCN)cc2Cc2cc(CCN)cc(c2O)Cc2cc(CCN)cc(c2O)Cc2cc(CCN)cc(c2O)C3)c(=O)c2ccc(C)nc21 | – | – | – | – | –
2 | – | – | – | – | – | O=C([O-])C(F)(F)F.[Na+] | inactive | inactive | inactive | inactive | inactive
3 | 110 µM (≈ 72 µg/mL) | 220 µM (≈ 144 µg/mL) | 220 µM (≈ 144 µg/mL) | > 220 µM | 220 µM (≈ 144 µg/mL) | NCCc1cc2c(O)c(c1)Cc1cc(CCN)cc(c1O)Cc1cc(CCN)cc(c1OCCCO)Cc1cc(CCN)cc(c1O)C2 | – | – | – | – | –

Row | SMILES | MIC (Escherichia coli [1]) | MIC (Staphylococcus aureus [2]) | MIC (Staphylococcus aureus [3]) | MIC (Enterococcus faecalis [4]) | MIC (Pseudomonas aeruginosa [5]) | Activity (Escherichia coli [6]) | Activity (Staphylococcus aureus [7]) | Activity (Staphylococcus aureus [8]) | Activity (Enterococcus faecalis [9]) | Activity (Pseudomonas aeruginosa [10])
4 | CCn1cc(C(=O)O)c(=O)c2ccc(C)nc21 [NALIDIXIC ACID] | 100 µM (≈ 23.2 µg/mL) | 200 µM (≈ 46.4 µg/mL) | 200 µM (≈ 46.4 µg/mL) | 200 µM (≈ 46.4 µg/mL) | 200 µM (≈ 46.4 µg/mL) | – | – | – | – | –
